Columns and labels:
A549 = experiment: Growth inhibition of human A549/ATCC cells assessed as cell growth at 10^-6 M incubated for 48 hrs by sulforhodamine B assay; type: functional; conditions: A549, 48 h, read-out: Activity
How it was run: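 Five-dose assay: five concentrations from 10-fold or ½-log serial dilutions. Cells are plated at 5,000–40,000 per well according to doubling time, grown 24 h, then exposed 48 h at 37 °C, 5% CO₂. Fixed with cold 50% TCA (final addition) for 60 min at 4 °C and stained with 0.4% SRB in 1% acetic acid. Bound dye is solubilized in 10 mM Tris base and read at 515 nm. GI₅₀ is where [(Ti−Tz)/(C−Tz)]×100 = 50, with a time-zero plate as Tz.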

Albumin = Albumin (Bos taurus, UniProt P02769); experiment: Binding affinity to bovine serum albumin assessed as hyperchromicity in absorption spectra up to 20 uM after 5 mins by UV-visible spectroscopic analysis relative to control; type: ADME; conditions: cattle, isolated protein
Chain of Albumin (P02769 whole entry): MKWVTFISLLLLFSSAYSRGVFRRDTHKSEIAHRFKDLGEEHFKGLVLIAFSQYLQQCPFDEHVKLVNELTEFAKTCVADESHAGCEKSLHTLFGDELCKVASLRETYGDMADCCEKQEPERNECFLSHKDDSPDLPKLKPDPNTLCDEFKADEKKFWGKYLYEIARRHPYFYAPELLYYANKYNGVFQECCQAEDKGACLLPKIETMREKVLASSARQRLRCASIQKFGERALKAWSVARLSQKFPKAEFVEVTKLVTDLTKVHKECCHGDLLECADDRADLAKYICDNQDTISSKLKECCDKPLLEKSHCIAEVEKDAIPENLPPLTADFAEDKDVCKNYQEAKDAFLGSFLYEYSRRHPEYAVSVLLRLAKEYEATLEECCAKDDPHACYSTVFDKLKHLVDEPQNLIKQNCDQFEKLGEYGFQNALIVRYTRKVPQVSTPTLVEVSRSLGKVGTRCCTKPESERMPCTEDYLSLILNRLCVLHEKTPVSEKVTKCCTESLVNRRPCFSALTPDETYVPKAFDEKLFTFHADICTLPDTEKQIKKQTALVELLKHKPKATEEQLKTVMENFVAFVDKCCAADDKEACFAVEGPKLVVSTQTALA
How it was run: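 UV-visible absorption titration of 10 µM BSA in 0.1 M phosphate buffer pH 7.4 with increasing compound, 0–20 µM. Compounds diluted from DMSO stocks into buffer. Spectra recorded 200–800 nm in a 1 cm quartz cell at 300 K after 5 min equilibration. The BSA band is at 279 nm; changes are compared with BSA alone.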

U-251 [1] = experiment: Growth inhibition of human U251 cells assessed as cell growth at 10^-5 M incubated for 48 hrs by sulforhodamine B assay; type: functional; conditions: U-251, 48 h, read-out: Activity
NCI/ADR-RES [2] = experiment: Growth inhibition of human NCI/ADR-RES cells assessed as cell growth at 10^-4 M incubated for 48 hrs by sulforhodamine B assay; type: functional; conditions: read-out: Activity
[3] = Growth inhibition of human LOXIMVI cells assessed as cell growth at 10^-5 M incubated for 48 hrs by sulforhodamine B assay; type: functional; conditions: LOX IMVI, read-out: Activity
NCI/ADR-RES [4] = experiment: Growth inhibition of human NCI/ADR-RES cells incubated for 48 hrs by sulforhodamine B assay; type: functional
How it was run: (§1)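 Cells were plated at 5,000–40,000 per well according to doubling time and preincubated 24 h at 37 °C in 5% CO2; time-zero plates were then TCA-fixed. Five concentrations (10-fold or ½-log dilutions, DMSO stock) were incubated 48 h. Cells were TCA-fixed, stained with 0.4% SRB and read at 515 nm. GI50 was taken where [(Ti−Tz)/(C−Tz)]×100 = 50.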

SR = experiment: Growth inhibition of human SR cells assessed as cell growth at 10^-5 M incubated for 48 hrs by sulforhodamine B assay; type: functional; conditions: read-out: Activity
HT-29 = experiment: Growth inhibition of human HT-29 cells assessed as cell growth at 10 uM incubated for 48 hrs by sulforhodamine B assay; type: functional; conditions: HT-29, 48 h, read-out: Activity
[5] = Growth inhibition of human HCC2998 cells assessed as cell growth at 10 uM incubated for 48 hrs by sulforhodamine B assay; type: functional; conditions: HCC 2998, 48 h, read-out: Activity
How it was run: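 Primary screen at one dose (10 µM) across 60 human cancer cell lines. Readout was growth percent relative to untreated control and time-zero.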

[6] = Growth inhibition of human COLO205 cells assessed as cell growth at 10^-4 M incubated for 48 hrs by sulforhodamine B assay; type: functional; conditions: COLO 205, 48 h, read-out: Activity
How it was run: (§2)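 Cells seeded at 5,000–40,000/well according to doubling time and preincubated 24 h at 37 °C, 5% CO2. Time-zero plates were TCA-fixed. DMSO concentrate was diluted in medium with 50 µg/ml gentamicin to give five concentrations (10-fold or ½ log steps), then exposed 48 h. Cells were TCA-fixed, stained with 0.4% SRB and read at 515 nm. Percent growth was taken against time-zero and control; GI50, TGI and LC50 derived.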

[7] = Growth inhibition of human ovarian cancer cells incubated for 48 hrs by sulforhodamine B assay; type: functional; conditions: Cancer cell lines; for CC50: read-out: LC50 (the source's name)
[8] = Growth inhibition of human TK10 cells assessed as cell growth at 10^-4 M incubated for 48 hrs by sulforhodamine B assay; type: functional; conditions: TK-10, 48 h, read-out: Activity
[9] = Growth inhibition of human SNB75 cells assessed as cell growth at 10^-8 M incubated for 48 hrs by sulforhodamine B assay; type: functional; conditions: SNB-75, 48 h, read-out: Activity
U-251 [10] = experiment: Growth inhibition of human U251 cells assessed as cell growth at 10^-7 M incubated for 48 hrs by sulforhodamine B assay; type: functional; conditions: U-251, 48 h, read-out: Activity
NCI-H322M = experiment: Growth inhibition of human NCI-H322M cells assessed as cell growth at 10^-5 M incubated for 48 hrs by sulforhodamine B assay; type: functional; conditions: read-out: Activity
MDA-MB-435 [11] = experiment: Growth inhibition of human MDA-MB-435 cells assessed as cell growth at 10^-8 M incubated for 48 hrs by sulforhodamine B assay; type: functional; conditions: MDA-MB-435, 48 h, read-out: Activity
[12] = Growth inhibition of human UO31 cells assessed as cell growth at 10^-4 M incubated for 48 hrs by sulforhodamine B assay; type: functional; conditions: UO-31, 48 h, read-out: Activity
EKVX = experiment: Growth inhibition of human EKVX cells assessed as cell growth at 10^-8 M incubated for 48 hrs by sulforhodamine B assay; type: functional; conditions: read-out: Activity; how it was run: as §2
[13] = Growth inhibition of human LOXIMVI cells assessed as cell growth at 10 uM incubated for 48 hrs by sulforhodamine B assay; type: functional; conditions: LOX IMVI, read-out: Activity
[14] = Growth inhibition of human HOP92 cells assessed as cell growth at 10^-5 M incubated for 48 hrs by sulforhodamine B assay; type: functional; conditions: HOP-92, 48 h, read-out: Activity
MCF7 = experiment: Growth inhibition of human MCF7 cells assessed as cell growth at 10^-8 M incubated for 48 hrs by sulforhodamine B assay; type: functional; conditions: MCF7, 48 h, read-out: Activity
MDA-MB-435 [15] = experiment: Growth inhibition of human MDA-MB-435 cells assessed as cell growth at 10^-7 M incubated for 48 hrs by sulforhodamine B assay; type: functional; conditions: MDA-MB-435, 48 h, read-out: Activity
[16] = Growth inhibition of human IGROV1 cells assessed as cell growth at 10 uM incubated for 48 hrs by sulforhodamine B assay; type: functional; conditions: IGROV-1, 48 h, read-out: Activity
[17] = Growth inhibition of human MOLT4 cells assessed as cell growth at 10 uM incubated for 48 hrs by sulforhodamine B assay; type: functional; conditions: MOLT-4, 48 h, read-out: Activity
[18] = Growth inhibition of human PC3 cells assessed as cell growth at 10 uM incubated for 48 hrs by sulforhodamine B assay; type: functional; conditions: PC-3, 48 h, read-out: Activity
U-251 [19] = experiment: Growth inhibition of human U251 cells incubated for 48 hrs by sulforhodamine B assay; type: functional; conditions: U-251, 48 h; how it was run: as §1
MDA-MB-435 [20] = experiment: Growth inhibition of human MDA-MB-435 cells assessed as cell growth at 10 uM incubated for 48 hrs by sulforhodamine B assay; type: functional; conditions: MDA-MB-435, 48 h, read-out: Activity
[21] = read-out: LC50 (the source's name)
[22] = read-out: pLC50 (the source's name) (converted)

Compound	growth at 1 µM (A549)	Activity (Albumin)	growth at 100 µM (NCI/ADR-RES [2])	growth at 10 µM [3]	GI50 (NCI/ADR-RES [4]; read-out: GI50)	TGI (NCI/ADR-RES [4]; read-out: TGI)	GI50 (NCI/ADR-RES [4]; read-out: pGI50 (converted))	TGI (NCI/ADR-RES [4]; read-out: pTGI (converted))	growth at 10 µM (SR)	growth at 10 µM (HT-29)	growth at 10 µM [5]	growth at 100 µM [6]	GI50 [7]	TGI [7]	CC50 [7]	growth at 100 µM [8]	growth at 0.01 µM [9]	growth at 0.1 µM (U-251 [10])	growth at 10 µM (NCI-H322M)	growth at 0.01 µM (MDA-MB-435 [11])	also measured
c1ccc(-c2nc(Nc3ccc(-c4nc5ccccc5[nH]4)cc3)nc(N3CCOCC3)n2)cc1	96%	72.27%	-33%	-61%	1.93 µM	5.53 µM	1.95 µM	5.5 µM	-26%	-59.9%	-80.7%	-74%	1.85 µM	3.88 µM	6.84 µM	-94%	79%	110%	-79%	98%	growth at 10 µM (U-251 [1]): -85%; CC50 (NCI/ADR-RES [4]; [21]): > 100 µM; CC50 (NCI/ADR-RES [4]; [22]): > 100 µM; growth at 100 µM [12]: -76%; growth at 0.01 µM (EKVX): 92%; growth at 10 µM [13]: -89%; growth at 10 µM [14]: -75%; growth at 0.01 µM (MCF7): 92%; growth at 0.1 µM (MDA-MB-435 [15]): 101%; growth at 10 µM [16]: -38.1%; growth at 10 µM [17]: -37.8%; growth at 10 µM [18]: -35.5%; GI50 (U-251 [19]; read-out: GI50): 0.535 µM; CC50 (U-251 [19]; [21]): 4.89 µM; TGI (U-251 [19]; read-out: TGI): 1.76 µM; GI50 (U-251 [19]; read-out: pGI50 (converted)): 0.537 µM; CC50 (U-251 [19]; [22]): 4.9 µM; TGI (U-251 [19]; read-out: pTGI (converted)): 1.78 µM; growth at 10 µM (MDA-MB-435 [20]): -81.1%
Fc1ccc(-c2nc(Nc3ccc(-c4nc5ccccc5[nH]4)cc3)nc(N3CCOCC3)n2)cc1	99%	86.8%	-13%	-73%	3.18 µM	26.7 µM	3.16 µM	26.9 µM	-15%	-23.1%	-19.9%	-57%	2.74 µM	11.5 µM	> 100 µM	-27%	86%	102%	16%	99%	growth at 10 µM (U-251 [1]): 5%; CC50 (NCI/ADR-RES [4]; [21]): > 100 µM; CC50 (NCI/ADR-RES [4]; [22]): > 100 µM; growth at 100 µM [12]: -16%; growth at 0.01 µM (EKVX): 93%; growth at 10 µM [13]: -75.6%; growth at 10 µM [14]: -67%; growth at 0.01 µM (MCF7): 94%; growth at 0.1 µM (MDA-MB-435 [15]): 102%; growth at 10 µM [16]: 33.7%; growth at 10 µM [17]: 1.78%; growth at 10 µM [18]: 2.31%; GI50 (U-251 [19]; read-out: GI50): 2.04 µM; CC50 (U-251 [19]; [21]): > 100 µM; TGI (U-251 [19]; read-out: TGI): 13.6 µM; GI50 (U-251 [19]; read-out: pGI50 (converted)): 2.04 µM; CC50 (U-251 [19]; [22]): > 100 µM; TGI (U-251 [19]; read-out: pTGI (converted)): 13.5 µM; growth at 10 µM (MDA-MB-435 [20]): -38%
Clc1ccc(-c2nc(Nc3ccc(-c4nc5ccccc5[nH]4)cc3)nc(N3CCOCC3)n2)cc1	40%	97.67%	-7%	-70%	0.631 µM	2.19 µM	0.631 µM	2.19 µM	-21%	-78.6%	-89.9%	-44%	0.92 µM	2.3 µM	5.2 µM	-67%	83%	103%	-80%	100%	growth at 10 µM (U-251 [1]): -92%; growth at 100 µM [12]: -41%; growth at 0.01 µM (EKVX): 90%; growth at 10 µM [13]: -93%; growth at 10 µM [14]: -90%; growth at 0.01 µM (MCF7): 92%; growth at 0.1 µM (MDA-MB-435 [15]): 98%; growth at 10 µM [16]: -71.2%; growth at 10 µM [17]: -91.6%; growth at 10 µM [18]: -93.5%; GI50 (U-251 [19]; read-out: GI50): 0.215 µM; TGI (U-251 [19]; read-out: TGI): 0.442 µM; GI50 (U-251 [19]; read-out: pGI50 (converted)): 0.214 µM; TGI (U-251 [19]; read-out: pTGI (converted)): 0.447 µM; growth at 10 µM (MDA-MB-435 [20]): -86.1%
c1ccc2[nH]c(-c3ccc(Nc4nc(N5CCCCC5)nc(N5CCOCC5)n4)cc3)nc2c1	101%	72.31%	-10%	-72%	4.69 µM	55.2 µM	4.68 µM	55 µM	-14%	-28.1%	-1.07%	-69%	3.46 µM	22.6 µM	26.9 µM	-32%	75%	97%	29%	96%	CC50 (NCI/ADR-RES [4]; [21]): > 100 µM; CC50 (NCI/ADR-RES [4]; [22]): > 100 µM; growth at 100 µM [12]: -36%; growth at 0.01 µM (EKVX): 93%; growth at 10 µM [13]: -77.1%; growth at 10 µM [14]: -54%; growth at 0.01 µM (MCF7): 95%; growth at 0.1 µM (MDA-MB-435 [15]): 95%; growth at 10 µM [16]: 51.3%; growth at 10 µM [17]: 13.7%; growth at 10 µM [18]: 12.4%; GI50 (U-251 [19]; read-out: GI50): 2.18 µM; CC50 (U-251 [19]; [21]): 76.8 µM; TGI (U-251 [19]; read-out: TGI): 10 µM; GI50 (U-251 [19]; read-out: pGI50 (converted)): 2.19 µM; CC50 (U-251 [19]; [22]): 77.6 µM; TGI (U-251 [19]; read-out: pTGI (converted)): 10 µM; growth at 10 µM (MDA-MB-435 [20]): -27.3%

From ChEMBL document CHEMBL3808334, “Synthesis and in vitro evaluation of novel triazine analogues as anticancer agents and their interaction studies with bovine serum albumin” (Eur J Med Chem, 2016)
